Assay results: ChEMBL document CHEMBL3822380, “Simple avarone mimetics as selective agents against multidrug resistant cancer cells” (Eur J Med Chem, 2016)
≈ marks a conversion by molar mass, not a printed value. Calls of active or inactive are those of the source.

Key:
Micrococcus luteus [1] = test: Antibacterial activity against Micrococcus luteus ATCC 4698 by broth microdilution method; format: functional; details: NCTC 2665
Summary of the method: (§1)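 Broth microdilution per NCCLS. Compounds dissolved in DMSO as 10 mg/mL stock, diluted in Mueller Hinton broth (bacteria) or Sabouraud dextrose broth (fungi). Amikacin served as the positive control for bacteria and nystatin for fungi.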

Clostridium sporogenes = test: Antibacterial activity against Clostridium sporogenes ATCC 19404 by broth microdilution method; format: functional; summary of the method: as §1
Saccharomyces cerevisiae = test: Antifungal activity against Saccharomyces cerevisiae ATCC 9763 by broth microdilution method; format: functional; summary of the method: as §1
Kocuria rhizophila = test: Antibacterial activity against Kocuria rhizophila ATCC 9341 by broth microdilution method; format: functional; details: DC2201; summary of the method: as §1
Pseudomonas aeruginosa = test: Antibacterial activity against Pseudomonas aeruginosa ATCC 9027 by broth microdilution method; format: functional; summary of the method: as §1
Staphylococcus aureus = test: Antibacterial activity against Staphylococcus aureus ATCC 6538 by broth microdilution method; format: functional; summary of the method: as §1
Salmonella enteritidis = test: Antibacterial activity against Salmonella enterica subsp. enterica serovar Enteritidis ATCC 13076 by broth microdilution method; format: functional; summary of the method: as §1
NCI-H460 [2] = test: Cytotoxicity against multidrug resistant human NCI-H460 cells after 72 hrs by MTT assay; format: functional, cell-based; details: NCI-H460, 72 h
Summary of the method: (§2)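 Seeding in 96-well plates at 1000 (NCI-H460), 2000 (NCI-H460/R) or 4000 (HaCaT) cells/well, treated after 24 h for 72 h. MTT at 0.4 mg/mL final, 4 h at 37 °C. Formazan dissolved in DMSO, absorbance read at 540 nm. Inhibition % = (1 − A treated/A untreated)×100. IC30 and IC50 obtained by linear regression.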

Candida albicans = test: Antifungal activity against Candida albicans ATCC 10231 by broth microdilution method; format: functional; summary of the method: as §1
Micrococcus luteus [3] = test: Antibacterial activity against Micrococcus luteus ATCC 10240 by broth microdilution method; format: functional; summary of the method: as §1
HaCaT [4] = test: Cytotoxicity against human HaCaT cells after 72 hrs by MTT assay; format: cell-based; details: for IC50: Homo sapiens, HaCaT; for IC30: human, hacat; summary of the method: as §2
Escherichia coli = test: Antibacterial activity against Escherichia coli ATCC 25922 by broth microdilution method; format: functional; summary of the method: as §1
NCI-H460 [5] = test: Cytotoxicity against human NCI-H460 cells after 72 hrs by MTT assay; format: functional, cell-based; details: NCI-H460, 72 h; summary of the method: as §2
Bacillus spizizenii = test: Antibacterial activity against Bacillus subtilis ATCC 6633 by broth microdilution method; format: functional; summary of the method: as §1
Proteus hauseri = test: Antibacterial activity against Proteus hauseri ATCC 13315 by broth microdilution method; format: functional; summary of the method: as §1
Aspergillus brasiliensis = test: Antifungal activity against Aspergillus brasiliensis ATCC 16404 by broth microdilution method; format: functional; summary of the method: as §1
[6] = Induction of apoptosis in human HaCaT cells assessed as live cells at 25 uM after 72 hrs by annexin-V/propidium iodide staining-based flow cytometric analysis (reference value: 96.8%); format: cell-based; details: read-out: Activity
HaCaT [7] = test: Induction of apoptosis in human HaCaT cells assessed as dead cells at 25 uM after 72 hrs by annexin-V/propidium iodide staining-based flow cytometric analysis (reference value: 2.8%); format: cell-based
NCI-H460 [8] = test: Induction of apoptosis in human NCI-H460 cells assessed as late apoptotic/necrotic cells at 25 uM after 72 hrs by annexin-V/propidium iodide staining-based flow cytometric analysis (reference value: 0.2%); format: functional
NCI-H460 [9] = test: Induction of apoptosis in multidrug resistant human NCI-H460 cells assessed as dead cells at 25 uM after 72 hrs by annexin-V/propidium iodide staining-based flow cytometric analysis (reference value: 1.5%); format: functional
NCI-H460 [10] = test: Induction of apoptosis in multidrug resistant human NCI-H460 cells assessed as early apoptotic cells at 25 uM after 72 hrs by annexin-V/propidium iodide staining-based flow cytometric analysis (reference value: 1.1%); format: functional
HaCaT [11] = test: Induction of apoptosis in human HaCaT cells assessed as late apoptotic/necrotic cells at 25 uM after 72 hrs by annexin-V/propidium iodide staining-based flow cytometric analysis (reference value: 0.2%); format: cell-based
NCI-H460 [12] = test: Induction of apoptosis in human NCI-H460 cells assessed as dead cells at 25 uM after 72 hrs by annexin-V/propidium iodide staining-based flow cytometric analysis (reference value: 1.2%); format: functional
NCI-H460 [13] = test: Induction of superoxide anion generation in multidrug resistant human NCI-H460 cells at 25 uM after 72 hrs by DHE staining-based flow cytometric analysis relative to control; format: functional, cell-based
Summary of the method: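 Seeded as for cell death (50,000 or 100,000 cells/well), treated 72 h at 25 µM, with CDDP 5 µM as control. Adherent cells trypsinized and loaded with 1 µM DHE for 30 min at 37 °C in the dark, then washed twice in PBS. Flow cytometry at ex 488/em 585 nm (FL2-H). Mean fluorescence intensity corrected for autofluorescence and compared with untreated control.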

NCI-H460 [14] = test: Induction of apoptosis in human NCI-H460 cells assessed as live cells at 25 uM after 72 hrs by annexin-V/propidium iodide staining-based flow cytometric analysis (reference value: 98.3%); format: functional
NCI-H460 [15] = test: Induction of apoptosis in multidrug resistant human NCI-H460 cells assessed as late apoptotic/necrotic cells at 25 uM after 72 hrs by annexin-V/propidium iodide staining-based flow cytometric analysis (reference value: 1%); format: functional
NCI-H460 [16] = test: Induction of apoptosis in human NCI-H460 cells assessed as early apoptotic cells at 25 uM after 72 hrs by annexin-V/propidium iodide staining-based flow cytometric analysis (reference value: 0.3%); format: functional
NCI-H460 [17] = test: Induction of apoptosis in multidrug resistant human NCI-H460 cells assessed as live cells at 25 uM after 72 hrs by annexin-V/propidium iodide staining-based flow cytometric analysis (reference value: 96.4%); format: functional
HaCaT [18] = test: Induction of apoptosis in human HaCaT cells assessed as early apoptotic cells at 25 uM after 72 hrs by annexin-V/propidium iodide staining-based flow cytometric analysis (reference value: 0.2%); format: cell-based
[19] = Selectivity ratio of IC30/IC50 for human HaCaT cells to IC30/IC50 for multidrug resistant human NCI-H460 cells; format: ADME, cell-based; details: HaCaT cells versus multidrug resistant NCI-H460 cells
Summary of the method: (§3)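 Fold threshold of 1.5 used to call selectivity to cancer cells, resistance, or selectivity to MDR cells.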

[20] = Selectivity ratio of IC30/IC50 for human HaCaT cells to IC30/IC50 for human NCI-H460 cells; format: ADME, cell-based; details: HaCaT cells versus NCI-H460 cells; summary of the method: as §3

| Molecule | MIC (Micrococcus luteus [1]) | MIC (Clostridium sporogenes) | MIC (Saccharomyces cerevisiae) | MIC (Kocuria rhizophila) | MIC (Pseudomonas aeruginosa) | MIC (Staphylococcus aureus) | MIC (Salmonella enteritidis) | IC30 (NCI-H460 [2]) | IC50 (NCI-H460 [2]) | MIC (Candida albicans) | MIC (Micrococcus luteus [3]) | IC50 (HaCaT [4]) | IC30 (HaCaT [4]) | MIC (Escherichia coli) | IC30 (NCI-H460 [5]) | IC50 (NCI-H460 [5]) | MIC (Bacillus spizizenii) | MIC (Proteus hauseri) | MIC (Aspergillus brasiliensis) | further results |
| --- | --- | --- | --- | --- | --- | --- | --- | --- | --- | --- | --- | --- | --- | --- | --- | --- | --- | --- | --- | --- |
| CNC1=CC(=O)C(C(C)(C)C)=CC1=O | 831 µM (≈ 161 µg/mL) | 813 µM (≈ 157 µg/mL) | 1620 µM (≈ 313 µg/mL) | 409 µM (≈ 79 µg/mL) | 1620 µM (≈ 313 µg/mL) | 25 µM (≈ 4.83 µg/mL) | 813 µM (≈ 157 µg/mL) | 31 µM | 58 µM | 1620 µM (≈ 313 µg/mL) | 103 µM (≈ 19.9 µg/mL) | 28 µM | 17 µM | 104 µM (≈ 20.1 µg/mL) | 34 µM | 63 µM | 813 µM (≈ 157 µg/mL) | 813 µM (≈ 157 µg/mL) | 51 µM (≈ 9.86 µg/mL) | – |
| NCC[C@H](O)C(=O)N[C@@H]1C[C@H](N)[C@@H](O[C@H]2O[C@H](CN)[C@@H](O)[C@H](O)[C@H]2O)[C@H](O)[C@H]1O[C@H]1O[C@H](CO)[C@@H](O)[C@H](N)[C@H]1O [AMIKACIN] | 3 µM (≈ 1.76 µg/mL) | 26 µM (≈ 15.2 µg/mL) | – | 3 µM (≈ 1.76 µg/mL) | 85 µM (≈ 49.8 µg/mL) | 19 µM (≈ 11.1 µg/mL) | 14 µM (≈ 8.2 µg/mL) | – | – | – | 14 µM (≈ 8.2 µg/mL) | – | – | 9 µM (≈ 5.27 µg/mL) | – | – | 72 µM (≈ 42.2 µg/mL) | 12 µM (≈ 7.03 µg/mL) | – | – |
| NYSTATIN | – | – | 1350 µM | – | – | – | – | – | – | 2700 µM | – | – | – | – | – | – | – | – | 1350 µM | – |
| CNC1=CC(=O)C=C(C(C)(C)C)C1=O | 1620 µM (≈ 313 µg/mL) | 1620 µM (≈ 313 µg/mL) | 3240 µM (≈ 626 µg/mL) | 813 µM (≈ 157 µg/mL) | 3240 µM (≈ 626 µg/mL) | 51 µM (≈ 9.86 µg/mL) | 1620 µM (≈ 313 µg/mL) | 15 µM | 23 µM | 1620 µM (≈ 313 µg/mL) | 202 µM (≈ 39 µg/mL) | 10 µM | 8 µM | 202 µM (≈ 39 µg/mL) | 14 µM | 25 µM | 1620 µM (≈ 313 µg/mL) | 1620 µM (≈ 313 µg/mL) | 103 µM (≈ 19.9 µg/mL) | – |
| CCCCNC1=CC(=O)C=C(C(C)(C)C)C1=O | 154 µM (≈ 36.2 µg/mL) | 1240 µM (≈ 291 µg/mL) | 154 µM (≈ 36.2 µg/mL) | – | 620 µM (≈ 146 µg/mL) | 9 µM (≈ 2.12 µg/mL) | 620 µM (≈ 146 µg/mL) | 4 µM | 13 µM | 77 µM (≈ 18.1 µg/mL) | 9 µM (≈ 2.12 µg/mL) | 11 µM | 7 µM | 9 µM (≈ 2.12 µg/mL) | 4 µM | 14 µM | 1240 µM (≈ 291 µg/mL) | – | 620 µM (≈ 146 µg/mL) | – |
| CCCCCCCCNC1=CC(=O)C(C[C@]2(C)[C@@H](C)CC[C@]3(C)C(C)=CCC[C@@H]23)=CC1=O | – | – | – | – | – | – | – | > 100 µM | > 100 µM | – | – | > 100 µM | > 100 µM | – | > 100 µM | > 100 µM | – | – | – | viability at 72 h, 25 µM [6]: 93.4%; Activity (HaCaT [7]): 5.8%; Activity (NCI-H460 [8]): 0.3%; Activity (NCI-H460 [9]): 3.1%; Activity (NCI-H460 [10]): 0.1%; Activity (HaCaT [11]): 0.7%; Activity (NCI-H460 [12]): 4.6%; Activity (NCI-H460 [13]): inactive; Activity (NCI-H460 [14]): 95.1%; Activity (NCI-H460 [15]): 0.7%; Activity (NCI-H460 [16]): 0%; Activity (NCI-H460 [17]): 96.1%; Activity (HaCaT [18]): 0.1% |
| CCNC1=CC(=O)C(C(C)(C)C)=CC1=O | 1510 µM (≈ 313 µg/mL) | 1510 µM (≈ 313 µg/mL) | 3020 µM (≈ 626 µg/mL) | 758 µM (≈ 157 µg/mL) | 3020 µM (≈ 626 µg/mL) | 96 µM (≈ 19.9 µg/mL) | 758 µM (≈ 157 µg/mL) | 45 µM | 65 µM | 1510 µM (≈ 313 µg/mL) | 48 µM (≈ 9.95 µg/mL) | 75 µM | 50 µM | 188 µM (≈ 39 µg/mL) | 45 µM | 64 µM | 1510 µM (≈ 313 µg/mL) | 1510 µM (≈ 313 µg/mL) | 381 µM (≈ 79 µg/mL) | – |
| CCNC1=CC(=O)C=C(C(C)(C)C)C1=O | 758 µM (≈ 157 µg/mL) | 758 µM (≈ 157 µg/mL) | 1510 µM (≈ 313 µg/mL) | 381 µM (≈ 79 µg/mL) | 758 µM (≈ 157 µg/mL) | 24 µM (≈ 4.97 µg/mL) | 381 µM (≈ 79 µg/mL) | 5 µM | 14 µM | 1510 µM (≈ 313 µg/mL) | 24 µM (≈ 4.97 µg/mL) | 30 µM | 22 µM | 24 µM (≈ 4.97 µg/mL) | 4 µM | 13 µM | 758 µM (≈ 157 µg/mL) | 758 µM (≈ 157 µg/mL) | 48 µM (≈ 9.95 µg/mL) | selectivity ratio [19]: ≤ 1.5; selectivity ratio [20]: ≤ 1.5 |
